Data published in PubChem BioAssay AID504383 (The Scripps Research Institute Molecular Screening Center, 2011).
Where “and” joins values, the source holds several entries; their conditions need not be identical. Equal entries are not always repeated. Screen size: about 2,500 compounds; about 1,200 (48%) were called active. The set was probably picked from earlier hits. The list shows a part of the results. A number with no mark means an inactive call.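 How the source made its calls: active means mean activation above the low control average plus 3 SD, as set in the primary screen (cut at about 12% in these data); inactive means the rest.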

target: Troponin I, cardiac muscle (Homo sapiens) + Troponin T, cardiac muscle (Homo sapiens) + Troponin C, slow skeletal and cardiac muscles (Homo sapiens) (UniProt P19429+P45379+P63316); assay: calcium sensitizers of cardiac thin filaments – biochemical, IANBD-TnC fluorescence, triplicate, confirmation (AID 504383); settings: IANBD-labeled cardiac RTF, Ca2+ sensitivity fluorescence, at 7.2 µM, hits give high values, tested at EC20 calcium, 0.472 mM;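 further: 0% = DMSO at 0.472 mM calcium and 100% = DMSO at 2.9 mM calcium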
Procedure, shortened: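 Material: labelled regulated thin filaments; Reagent: 0.472 mM calcium; Incubation: 15 min compound incubation with filaments at 25 °C; Detection: filament fluorescence intensity; Evaluation: fluorescence increase normalised to calcium controls; Benchmarks: low control EC20 calcium, high control EC100 calcium.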

SMILES | activation
COC(=O)C1=C(c2cccc(C#N)c2)C[C@@H]2CC[C@H]1N2C(=O)N1CCOCC1 | 14.3% (active)
Nc1ccc2nonc2c1[N+](=O)[O-] | 6.77%
Cc1cccc(-n2c(O)c(/C=C/C=Nc3ccccc3)c(=O)[nH]c2=O)c1 | 414% (active)
O=C1NC(=O)N(Cc2ccccc2)C(=O)/C1=C\N1CCCc2ccccc21 | 3.9%
COc1ccc(N=Nc2c(O)[nH]c(=S)[nH]c2=O)cc1 | 6.09%
CCOCCCn1c(N)c(C(=O)Nc2sc3c(c2C(=O)OC)CCCC3)c2nc3ccccc3nc21 | 12.7% (active)
CCOP(=O)(Cc1cc(C#N)oc1C)OCC | 7.87%
CN(C)P(=O)(CCl)Nc1ccccc1 (stereo not drawn) | 38.8% (active)
CCOC(=O)C1CCCN(c2ccc([N+](=O)[O-])c3nonc23)C1 (stereo not drawn) | 16.5% [scaled from EC20 to saturating calcium] (active)
O=c1[nH]c(O)c(/C=C2\C=Nc3ccc(OCc4ccccc4)cc32)c(=O)[nH]1 | 8.62%
CCn1c(O)c(C=Nc2ccc(N3CCOCC3)cc2)c(=O)n(CC)c1=S | 88.4% (active)
O=[N+]([O-])c1ccc(N2CCCCCC2)c2nonc12 | 31.9% (active)
O=[N+]([O-])c1ccc(N2CCCC2)c2ncccc12 | 38.3% (active)
O=c1[nH]c(=O)n(-c2ccccc2)c(O)c1/C=C/C=Nc1ccccc1 | 8.9%
NC(=O)c1c(NC(=O)c2ccc(S(=O)(=O)N(CCCl)CCCl)cc2)sc2c1CCCCC2 | 14.1% (active)
Cc1cc(Cl)nc(N)n1 | 96.2% (active)
CC(C)n1c(=O)c(C=Nc2cccc([N+](=O)[O-])c2)c(O)n(CCc2ccccc2)c1=O | 19.7% (active)
CNS(=O)(=O)c1ccc(N=Cc2c(O)n(-c3ccccc3)c(=O)[nH]c2=O)cc1 | 37.6% (active)
OC12CCCCC1C(c1ccccc1)NCC2 (stereo not drawn) | 7.25%
CN1/C(=C\C=C2C(=O)NC(=S)NC2=O)C(C)(C)c2ccccc21 | 10.4%
CC1=C[C@@H]2c3cccc4[nH]cc(c34)C[C@H]2N(C)C1 | 50% (active)
O=c1[nH]c(=O)n(C2CCCCC2)c(O)c1/C=C/C=Nc1ccccc1 | 12.3% (active)
C=Cn1ccnc1P(=S)(c1nccn1C=C)c1nccn1C=C | 23.4% (active)

SMILES | activation
Nc1c2c(nc3ccccc13)CCN(Cc1ccccc1)C2 | 87.8% (active)
Cc1ccc(-n2c(O)c(/C=C/C=Nc3ccccc3)c(=O)[nH]c2=O)cc1 | 26.4% (active)
CCN(CC)C(=O)c1ccc(NC(=O)COc2ccc([N+](=O)[O-])cc2Cl)cc1 | 4.48%
C[C@]12CCC(=O)C=C1CC[C@@H]1[C@@H]2CC[C@]2(C)C(=O)CC[C@@H]12 | -0.04%
CCN(CC)c1ccc(/C=N/c2sc3c(c2C#N)C2CCN3CC2)c(O)c1 | 7.45%
COc1ccc(-n2c(O)c(/C=C/C=Nc3ccccc3)c(=O)[nH]c2=O)cc1 | 5.05%
O=c1[nH]c(O)c(C=Nc2ccccc2Oc2ccccc2)c(=O)[nH]1 | 10.2%
O=C(CN1CCN(c2ccccc2F)CC1)Nc1cccnc1Cl | 27.1% (active)
CCCCN1C(=O)NC(=O)C2(Cc3ccccc3N3CCOCC32)C1=O (stereo not drawn) | 4.27%
CN1CCN(c2ccc3c(c2)S(=O)(=O)c2ccccc2C3=O)CC1 | 2.45%
CN1C[C@H](CO)C=C2c3cccc4[nH]cc(c34)C[C@H]21 | -3.89%
CCC(CO)NC(=O)C1C=C2c3cccc4[nH]cc(c34)CC2N(C)C1 (stereo not drawn) | 9.84%
Cc1cc2c(C(F)(F)F)cc(=O)oc2c2c1NCCC2 | 79.4% (active)
CCN1C[C@]2(CO)CC[C@H](OC)[C@@]34C5C[C@H]6[C@H](OC)C5[C@](O)(C[C@H]6OC)[C@@H](C(OC)C23)[C@@H]14 (stereo partly drawn) | 15.5% (active)
Cn1c(O)c(/C=C/C=Nc2ccccc2)c(=O)n(C)c1=O | 9.76%
CCOC(=O)c1ccccc1C(=O)OCC | 4170% (active)
COCCNC(=O)c1c(N)n(Cc2ccco2)c2nc3ccccc3nc12 | 16.3% (active)
O=C1NC(=S)SC1=Cc1ccc(N(CCCl)CCCl)cc1 | 0.25%
COCCOC(=O)c1c(N)n(Cc2ccco2)c2nc3ccccc3nc12 | 8.08%
COC(=O)[C@H]1C[C@@H]1[C@H](NP(=O)(c1ccccc1)c1ccccc1)c1ccccc1 | -0.05%
C#C[C@]1(O)CC[C@H]2[C@@H]3CCC4=Cc5nc6nc7ccccc7n6cc5C[C@]4(C)[C@H]3CC[C@@]21C | 6.44%
C=CCn1c(O)c(C=NC2CCN(Cc3ccccc3)CC2)c(=O)[nH]c1=O | 6.93%
Nc1c(C(=O)NCC2CCCO2)c2nc3ccccc3nc2n1Cc1ccco1 (stereo not drawn) | 1930% (active)

SMILES | activation
CCOC(=O)c1cc(CC)sc1/N=C/c1c(O)[nH]c(=S)[nH]c1=O | 8.76%
COc1ccc(CN2C(=O)NC(=O)/C(=C/c3ccoc3)C2=O)cc1 | 10.9%
CN1/C(=C\C=C2C(=O)NC(=O)NC2=O)C(C)(C)c2ccccc21 | 9.74%
Cn1c(O)c(/C=C/C=Nc2ccccc2)c(=O)n(C)c1=S | 21.7% (active)
Cc1cc(C)c(Cn2c(C(=O)O)c(C=O)c3ccccc32)c(C)c1 | 10.3%
CC(C)c1ccc(N2C(=O)NC(=O)/C(=C/C=C/c3ccco3)C2=O)cc1 | 7.28%
CCN(CC)c1ccc(N=Cc2c(O)n(Cc3ccco3)c(=O)[nH]c2=O)cc1 | 5.39%
CCC1(C)OC(c2ccccc2)=C/C(=C/C=C2C(=O)NC(=O)NC2=O)O1 (stereo not drawn) | 32.1% (active)
O=c1cc(C(F)(F)F)c2cc3c4c(c2o1)CCCN4CCC3 | 67.7% (active)
O=c1[nH]c(=O)n(Cc2ccc(F)cc2)c(O)c1/C=N/Nc1ccccc1 | 107% (active)
N#CC(C#N)=Cc1ccc(-c2ccccc2F)o1 | 45.7% (active)
O=c1[nH]c(=S)n(-c2ccc(Br)cc2)c(O)c1C=Nc1ccc(N2CCOCC2)cc1 | 6.9%
CC(C)C[C@H]1C(=O)N2CCC[C@H]2[C@]2(O)O[C@](NC(=O)[C@@H]3C=C4c5cccc6[nH]cc(c56)C[C@H]4N(C)C3)(C(C)C)C(=O)N12 | 8.78%
Cc1ccc(C)c(Cn2c(C(=O)O)c(C=O)c3ccccc32)c1 | 4.27%
O=C(O)C1=CC2c3ccccc3C1c1ccccc12 | 11.7% (active)
O=C1NC(=O)N(c2cccc(Cl)c2)C(=O)/C1=C\c1ccc(Sc2nc3ccccc3[nH]2)o1 | 11.5%
CN1CCN(Cc2cn(C)c3ccccc23)CC1CCO (stereo not drawn) | 40.5% (active)
CC1(C)OC(c2ccccc2)=C/C(=C/C=C2C(=O)NC(=O)NC2=O)O1 | 6.59%
CN1CCC2(CC1)C(C#N)=C(N)NC(S)=C2C#N | 6.17% and 11.4%
CCCCC(=O)N/N=C/c1c(O)n(CC)c(=S)n(CC)c1=O | 4.35%
C[C@]12CCC3C(CC[C@H]4C[C@@H](O)[C@H](O)C[C@]34C)C1CC[C@@H]2O (stereo partly drawn) | 24.5% (active)
CCCCCCC(=O)N/N=C/c1c(O)n(CCc2ccccc2)c(=O)[nH]c1=O | -0.94%
